# Results reported in ChEMBL document CHEMBL4190366, “Discovery and synthesis of novel Wogonin derivatives with potent antitumor activity in vitro” (Eur J Med Chem, 2017).
# The source made the active and inactive calls. The rule behind the calls is not given here.
# How the values were obtained:
# B16 = assay: Cytotoxicity in mouse B16 cells assessed as reduction in cell viability incubated for 72 hrs by MTT assay; type: functional, cell-based; details: for IC50: B16, 72 h
# Procedure, shortened: (§1)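 Cells pre-incubated 24 h at 37 °C, 5% CO2, then exposed to a range of compound concentrations for 72 h. Viability read as mitochondrial MTT-to-formazan conversion, absorbance at 570 nm.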
# HepG2 [1] = assay: Cytotoxicity in human HepG2 cells assessed as reduction in cell viability incubated for 72 hrs by MTT assay; type: functional, cell-based; details: for IC50: HepG2, 72 h; procedure, shortened: as §1
# MCF7 = assay: Cytotoxicity in human MCF7 cells assessed as reduction in cell viability incubated for 72 hrs by MTT assay; type: functional, cell-based; details: for IC50: MCF7, 72 h; procedure, shortened: as §1
# A549 [2] = assay: Cytotoxicity in human A549 cells assessed as reduction in cell viability incubated for 72 hrs by MTT assay; details: A549, 72 h
# HepG2 [3] = assay: Induction of ROS generation in human HepG2 cells at 2 to 6 uM incubated for 24 hrs by DCFH-DA staining based flow cytometry; type: functional, cell-based
# Procedure, shortened: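 HepG2 seeded at 6×10^4 cells/well and grown 24 h, then treated 24 h with 2, 4 or 6 µM. Washed with PBS and serum-free medium, loaded with serum-free DCFH-DA 30 min at 37 °C, washed twice cold. Fluorescence read by flow cytometry at 488/525 nm. Mean ± SEM, n = 3.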
# HepG2 [4] = assay: Induction of apoptosis in human HepG2 cells assessed as apoptosis level incubated for 24 hrs by FITC-labelled Annexin V/PI staining based flow cytometry; type: functional, cell-based
# Procedure, shortened: (§2)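 HepG2 treated 24 h with 2, 4 or 6 µM; 0.1% DMSO vehicle control. Stained with FITC-Annexin V/PI and analysed by flow cytometry 10-15 min after staining. Annexin V+/PI- counted as early/median apoptotic, Annexin V+/PI+ as late apoptotic.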
# [5] = Selectivity index, ratio of IC50 for human LO2 cells to IC50 for human HepG2 cells; type: toxicity; details: LO2 cells versus HepG2 cells, read-out: Ratio IC50
# Procedure, shortened: (§3)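 Selectivity ratio is L02 IC50 divided by cancer-cell IC50, each taken from the MTT viability assay.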
# L02 [6] = assay: Cytotoxicity in human LO2 cells assessed as reduction in cell viability at 15 uM incubated for 48 hrs by MTT assay; type: cell-based; details: l02, 48 h
# Procedure, shortened: (§4)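 Normal hepatic L02 cells incubated with compound for 48 h. Cell viability measured across a concentration series.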
# [7] = Selectivity index, ratio of IC50 for human LO2 cells to IC50 for human MCF7 cells; type: toxicity; details: LO2 cells versus MCF7 cells, read-out: Ratio IC50; procedure, shortened: as §3
# [8] = Selectivity index, ratio of IC50 for human LO2 cells to IC50 for human LNCAP cells; type: toxicity; details: LO2 cells versus LNCAP cells, read-out: Ratio IC50; procedure, shortened: as §3
# L02 [9] = assay: Cytotoxicity in human LO2 cells assessed as reduction in cell viability at 30 uM incubated for 48 hrs by MTT assay; type: cell-based; details: l02, 48 h; procedure, shortened: as §4
# HepG2 [10] = assay: Induction of apoptosis in human HepG2 cells assessed as apoptosis level at 2 to 4 uM incubated for 24 hrs by FITC-labelled Annexin V/PI staining based flow cytometry; type: functional, cell-based; procedure, shortened: as §2
# [11] = Selectivity index, ratio of IC50 for human LO2 cells to IC50 for human A549 cells; type: toxicity; details: LO2 cells versus A549 cells, read-out: Ratio IC50; procedure, shortened: as §3
# HepG2 [12] = assay: Induction of apoptosis in human HepG2 cells assessed as apoptosis level at 6 uM incubated for 24 hrs by FITC-labelled Annexin V/PI staining based flow cytometry (reference value: 2.6%); type: functional; procedure, shortened: as §2
# HepG2 [13] = assay: Ratio of cytotoxicity in human HepG2 cells at 5 uM in presence of 5 mM NAC incubated for 48 hrs by MTT assay to cytotoxicity in human HepG2 cells at 5 uM in absence of 5 mM NAC incubated for 48 hrs by MTT assay; type: functional
# Procedure, shortened: (§5)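 HepG2 cells incubated 48 h with compound at 1, 5 or 10 µM, with or without 5 mM N-acetylcysteine. Ratio is cell viability with NAC divided by viability with compound alone at the same concentration.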
# HepG2 [14] = assay: Ratio of cytotoxicity in human HepG2 cells at 10 uM in presence of 5 mM NAC incubated for 48 hrs by MTT assay to cytotoxicity in human HepG2 cells at 10 uM in absence of 5 mM NAC incubated for 48 hrs by MTT assay; type: functional; procedure, shortened: as §5
# [15] = target: Hepatocyte growth factor receptor (Homo sapiens, UniProt P08581); assay: Inhibition of c-Met (unknown origin)
# Sequence of Hepatocyte growth factor receptor (P08581 whole entry): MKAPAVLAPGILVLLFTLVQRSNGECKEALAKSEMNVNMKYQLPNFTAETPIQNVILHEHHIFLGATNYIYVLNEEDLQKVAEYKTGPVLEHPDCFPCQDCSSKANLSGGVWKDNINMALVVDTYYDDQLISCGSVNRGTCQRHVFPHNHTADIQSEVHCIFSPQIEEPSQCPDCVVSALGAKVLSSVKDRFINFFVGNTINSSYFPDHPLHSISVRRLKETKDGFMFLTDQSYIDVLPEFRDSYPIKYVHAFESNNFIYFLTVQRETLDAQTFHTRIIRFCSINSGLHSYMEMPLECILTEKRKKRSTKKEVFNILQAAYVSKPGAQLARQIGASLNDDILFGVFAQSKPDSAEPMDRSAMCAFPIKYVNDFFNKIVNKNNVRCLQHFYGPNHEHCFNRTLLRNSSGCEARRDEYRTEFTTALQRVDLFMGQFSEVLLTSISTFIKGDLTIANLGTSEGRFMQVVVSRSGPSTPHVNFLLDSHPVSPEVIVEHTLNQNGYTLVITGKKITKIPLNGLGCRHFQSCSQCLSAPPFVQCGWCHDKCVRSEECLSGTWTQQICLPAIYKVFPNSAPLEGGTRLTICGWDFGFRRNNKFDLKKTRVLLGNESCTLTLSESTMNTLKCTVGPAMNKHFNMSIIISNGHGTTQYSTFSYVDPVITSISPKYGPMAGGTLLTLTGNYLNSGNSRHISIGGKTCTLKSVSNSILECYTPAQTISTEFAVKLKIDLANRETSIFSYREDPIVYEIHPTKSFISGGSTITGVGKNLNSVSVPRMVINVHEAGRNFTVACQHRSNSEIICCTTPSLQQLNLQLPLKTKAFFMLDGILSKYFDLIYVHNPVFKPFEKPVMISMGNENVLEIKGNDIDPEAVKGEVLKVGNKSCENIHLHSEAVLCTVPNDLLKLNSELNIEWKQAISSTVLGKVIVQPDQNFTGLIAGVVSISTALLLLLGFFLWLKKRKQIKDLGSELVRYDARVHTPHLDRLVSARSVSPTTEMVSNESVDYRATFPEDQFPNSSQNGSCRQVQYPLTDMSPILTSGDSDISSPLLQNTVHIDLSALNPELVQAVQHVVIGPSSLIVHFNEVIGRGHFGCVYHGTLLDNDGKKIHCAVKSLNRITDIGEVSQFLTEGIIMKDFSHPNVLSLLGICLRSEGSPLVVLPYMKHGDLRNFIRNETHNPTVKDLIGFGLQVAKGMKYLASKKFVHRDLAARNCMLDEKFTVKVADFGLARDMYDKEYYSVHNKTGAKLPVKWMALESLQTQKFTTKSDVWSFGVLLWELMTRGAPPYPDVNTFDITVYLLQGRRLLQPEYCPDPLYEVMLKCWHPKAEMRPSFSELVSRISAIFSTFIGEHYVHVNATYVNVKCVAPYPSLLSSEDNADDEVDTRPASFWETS
# Procedure, shortened: (§6)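 Kinase profiling run as a contract service, with ATP at the Km of each kinase.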
# [16] = target: Cyclin-dependent kinase 9 (Homo sapiens, UniProt P50750); assay: Inhibition of CDK9 (unknown origin); procedure, shortened: as §6
# Sequence of Cyclin-dependent kinase 9 (P50750 whole entry): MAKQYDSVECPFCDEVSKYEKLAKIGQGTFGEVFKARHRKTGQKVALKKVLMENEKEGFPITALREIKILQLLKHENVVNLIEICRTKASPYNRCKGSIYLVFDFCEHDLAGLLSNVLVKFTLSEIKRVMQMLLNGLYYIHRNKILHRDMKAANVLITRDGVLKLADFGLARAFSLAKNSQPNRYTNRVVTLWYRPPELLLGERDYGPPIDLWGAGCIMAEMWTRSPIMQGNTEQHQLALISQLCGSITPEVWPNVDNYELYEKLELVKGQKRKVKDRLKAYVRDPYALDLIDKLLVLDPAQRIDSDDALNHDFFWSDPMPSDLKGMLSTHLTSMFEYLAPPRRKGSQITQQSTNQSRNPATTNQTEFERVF
# [17] = Selectivity index, ratio of IC50 for human LO2 cells to IC50 for mouse B16 cells; type: toxicity; details: LO2 cells versus B16 cells, read-out: Ratio IC50; procedure, shortened: as §3
# HepG2 [18] = assay: Ratio of cytotoxicity in human HepG2 cells at 1 uM in presence of 5 mM NAC incubated for 48 hrs by MTT assay to cytotoxicity in human HepG2 cells at 1 uM in absence of 5 mM NAC incubated for 48 hrs by MTT assay; type: functional; procedure, shortened: as §5
# [19] = Selectivity index, ratio of IC50 for human LO2 cells to IC50 for human HeLa cells; type: toxicity; details: LO2 cells versus HeLa cells, read-out: Ratio IC50; procedure, shortened: as §3
# [20] = target: Cyclin-dependent kinase 2 (Homo sapiens, UniProt P24941); assay: Inhibition of CDK2 (unknown origin); procedure, shortened: as §6
# HeLa = assay: Cytotoxicity in human HeLa cells assessed as reduction in cell viability incubated for 72 hrs by MTT assay; type: functional, cell-based; procedure, shortened: as §1
# LNCaP = assay: Cytotoxicity in human LNCAP cells assessed as reduction in cell viability incubated for 72 hrs by MTT assay; type: functional, cell-based; procedure, shortened: as §1
# A549 [21] = assay: Cytotoxicity in human A549 cells assessed as reduction in cell viability incubated for 72 hrs by MTT assay
# HepG2 [22] = assay: Induction of apoptosis in human HepG2 cells assessed as apoptosis level at 6 uM incubated for 24 hrs by FITC-labelled Annexin V/PI staining based flow cytometry (reference value: 3.4%); type: functional; procedure, shortened: as §2
compound,measurement,setting,value
COc1c(O)cc(O)c2c(=O)cc(-c3ccccc3)oc12 [WOGONIN],IC50,B16,26.4 µM
same,IC50,HepG2 [1],19.5 µM
same,IC50,MCF7,28 µM
same,IC50,A549 [2],20.1 µM
COc1ccc(-c2cc(=O)c3c(O)cc(OCCCCN4CCN(C)CC4)c(OC)c3o2)cc1,IC50,B16,4.1 µM
same,IC50,HepG2 [1],4.2 µM
same,IC50,MCF7,3.98 µM
same,IC50,A549 [2],2.32 µM
O=c1cc(-c2ccccc2)oc2c(OCCCCN(CCO)CCO)c(OCc3ccccc3)cc(O)c12,IC50,B16,3.76 µM
same,IC50,HepG2 [1],3.14 µM
same,IC50,MCF7,1.09 µM
same,IC50,A549 [2],4.35 µM
O=c1cc(-c2ccccc2)oc2c(OCCCCN3CCOCC3)c(OCc3ccccc3)cc(O)c12,IC50,B16,5.41 µM
same,IC50,HepG2 [1],3.29 µM
same,IC50,MCF7,9.9 µM
same,IC50,A549 [2],6.6 µM
CCN(CC)CCCCOc1c(OCc2ccccc2)cc(O)c2c(=O)cc(-c3ccccc3)oc12,IC50,B16,4.88 µM
same,IC50,HepG2 [1],1.65 µM
same,IC50,MCF7,1.92 µM
same,IC50,A549 [2],3.91 µM
CN1CCN(CCCCOc2c(OCc3ccc(C#N)cc3)cc(O)c3c(=O)cc(-c4ccccc4)oc23)CC1,Activity,HepG2 [3],Dose-dependent effect
same,Activity,HepG2 [4],Dose-dependent effect
same,selectivity ratio,[5],27
same,Activity,L02 [6],Non-Toxic
same,selectivity ratio,[7],4.3 to 27
same,Activity,B16,Dose-dependent effect
same,IC50,B16,3.7 µM
same,selectivity ratio,[8],4.3 to 27
same,Activity,L02 [9],Toxic
same,Activity,HepG2 [10],inactive
same,selectivity ratio,[11],4.3 to 27
same,Activity,HepG2 [1],Dose-dependent effect
same,IC50,HepG2 [1],0.59 µM
same,Activity,HepG2 [12],30.7%
same,Ratio,HepG2 [13],5.5
same,Activity,MCF7,Dose-dependent effect
same,IC50,MCF7,2.42 µM
same,Ratio,HepG2 [14],7
same,IC50,[15],35 µM
same,IC50,[16],0.87 µM
same,IC50,A549 [2],2.14 µM
same,selectivity ratio,[17],4.3 to 27
same,Ratio,HepG2 [18],2.7
same,selectivity ratio,[19],4.3 to 27
same,IC50,[20],6.7 µM
same,Activity,HeLa,Dose-dependent effect
same,IC50,HeLa,2.65 µM
same,Activity,LNCaP,Dose-dependent effect
same,IC50,LNCaP,1.72 µM
same,Activity,A549 [21],Dose-dependent effect
CN1CCN(CCCCOc2c(OCc3nc4ccccc4o3)cc(O)c3c(=O)cc(-c4ccccc4)oc23)CC1,IC50,B16,2.08 µM
same,IC50,HepG2 [1],4.11 µM
same,IC50,MCF7,4.98 µM
same,IC50,A549 [2],3.87 µM
O=c1cc(-c2ccccc2)oc2c(OCCCCN3CCCC3)c(OCc3ccccc3)cc(O)c12,IC50,B16,3.21 µM
same,IC50,HepG2 [1],4.66 µM
same,IC50,MCF7,1.89 µM
same,IC50,A549 [2],1.1 µM
CN1CCN(CCCCOc2c(OCc3ccccc3)cc(O)c3c(=O)cc(-c4ccccc4)oc23)CC1,Activity,HepG2 [3],Dose-dependent effect
same,Activity,HepG2 [4],Dose-dependent effect
same,IC50,B16,2.37 µM
same,Activity,HepG2 [10],inactive
same,Activity,HepG2 [22],20.7%
same,IC50,HepG2 [1],1.5 µM
same,IC50,MCF7,2.93 µM
same,IC50,A549 [2],2.91 µM
CN(C)CCCCOc1c(OCc2ccccc2)cc(O)c2c(=O)cc(-c3ccccc3)oc12,IC50,B16,3.22 µM
same,IC50,HepG2 [1],2.09 µM
same,IC50,MCF7,3.21 µM
same,IC50,A549 [2],1.09 µM
CN1CCN(CCCOc2c(OCc3ccccc3)cc(O)c3c(=O)cc(-c4ccccc4)oc23)CC1,IC50,B16,3.76 µM
same,IC50,HepG2 [1],3.11 µM
same,IC50,MCF7,1.02 µM
same,IC50,A549 [2],3.94 µM
CN(C)CCCOc1c(OCc2ccccc2)cc(O)c2c(=O)cc(-c3ccccc3)oc12,IC50,B16,5.42 µM
same,IC50,HepG2 [1],4.95 µM
same,IC50,MCF7,3.21 µM
same,IC50,A549 [2],2.91 µM
COc1c(OCCCCN2CCN(C)CC2)cc(O)c2c(=O)cc(-c3ccc(C(F)(F)F)cc3)oc12,IC50,B16,4.99 µM
same,IC50,HepG2 [1],2.4 µM
same,IC50,MCF7,2.98 µM
same,IC50,A549 [2],2.89 µM
O=c1cc(-c2ccccc2)oc2c(OCCCN(CCO)CCO)c(OCc3ccccc3)cc(O)c12,IC50,B16,6.89 µM
same,IC50,HepG2 [1],3.55 µM
same,IC50,MCF7,4.23 µM
same,IC50,A549 [2],3.15 µM
COc1c(OCCCCN2CCN(C)CC2)cc(O)c2c(=O)cc(-c3ccc(Cl)cc3)oc12,IC50,B16,2.09 µM
same,IC50,HepG2 [1],3.75 µM
same,IC50,MCF7,3.21 µM
same,IC50,A549 [2],1.43 µM
COc1c(OCCCCN2CCN(C)CC2)cc(O)c2c(=O)cc(-c3ccc(C)cc3)oc12,IC50,B16,5.43 µM
same,IC50,HepG2 [1],1 µM
same,IC50,MCF7,4.02 µM
same,IC50,A549 [2],3.81 µM
